pIC50, pKi: −log10 of the molar value. Square brackets hold non-standard residues; d marks the D form. Peptide text beside a SMILES is read from it. * marks the point of attachment. Piperazinyl(4-Ph) = c1ccc(N2CCN(*)CC2)cc1; dGly(2-thienyl) = N[C@@H](C(=O)O)c1cccs1
Experiments:
[1] = Oral bioavailability in rat; type: ADME, organism-based; details: in vivo
[2] = Half-life is obtained after intravenous dosing of rats.; type: ADME, organism-based; details: rat, in vivo
[3] = target: T1, Endothelin receptor type B (Homo sapiens, UniProt P24530); assay: Ability to displace endothelin ([125I]ET1) from human Endothelin B receptor
T1 sequence (P24530 whole entry): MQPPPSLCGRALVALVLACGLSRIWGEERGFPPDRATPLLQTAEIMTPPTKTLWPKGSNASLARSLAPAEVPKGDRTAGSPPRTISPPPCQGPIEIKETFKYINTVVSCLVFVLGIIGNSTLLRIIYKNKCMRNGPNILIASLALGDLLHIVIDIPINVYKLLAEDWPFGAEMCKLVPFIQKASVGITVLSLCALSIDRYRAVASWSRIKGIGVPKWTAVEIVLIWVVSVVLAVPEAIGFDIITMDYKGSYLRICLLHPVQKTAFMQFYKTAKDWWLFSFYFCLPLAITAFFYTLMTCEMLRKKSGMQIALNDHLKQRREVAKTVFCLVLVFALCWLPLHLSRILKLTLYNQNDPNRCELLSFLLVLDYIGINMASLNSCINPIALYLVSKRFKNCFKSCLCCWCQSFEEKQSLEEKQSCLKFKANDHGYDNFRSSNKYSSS

[4] = target: T2, Endothelin-1 receptor (Homo sapiens, UniProt P25101); assay: Ability to displace endothelin ([125I]ET1) from human Endothelin A receptor
T2 sequence (P25101 whole entry): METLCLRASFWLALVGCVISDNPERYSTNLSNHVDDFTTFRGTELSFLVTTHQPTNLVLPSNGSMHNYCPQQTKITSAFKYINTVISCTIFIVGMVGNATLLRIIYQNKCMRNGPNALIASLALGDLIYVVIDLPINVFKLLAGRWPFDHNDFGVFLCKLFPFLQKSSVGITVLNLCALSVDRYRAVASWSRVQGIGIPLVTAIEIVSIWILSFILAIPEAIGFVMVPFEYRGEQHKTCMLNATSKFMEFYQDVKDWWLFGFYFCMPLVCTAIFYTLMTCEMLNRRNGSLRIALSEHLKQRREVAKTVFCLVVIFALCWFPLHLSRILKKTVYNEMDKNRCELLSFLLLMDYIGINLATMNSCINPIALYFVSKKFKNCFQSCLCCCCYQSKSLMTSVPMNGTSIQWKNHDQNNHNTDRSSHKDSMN
Procedure, shortened: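 Membranes from CHO cells stably transfected with human ETA, prepared at 4 °C and stored at -80 °C. Buffer: 20 mM Tris pH 7.4, 100 mM NaCl, 10 mM MgCl2, 0.2% BSA, protease inhibitors. Bound ligand separated by glass-fibre filtration. Nonspecific binding with 1 µM unlabeled ET-1. IC50 is the mean of at least two determinations.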

[5] = Ratio of endothelin A receptor and endothelin B receptor.
[6] = Maximum drug concentration is determined after oral dosing in rats.; type: ADME, organism-based; set-up: route oral; details: rat, in vivo
[7] = tested on: Rattus norvegicus; assay: (§1) Total drug exposure is determined after oral dosing in rats.; type: ADME, organism-based; set-up: concentration or dose not given beside the values; details: in vivo
[8] = Half-life is obtained after oral dosing of rats.; type: ADME, organism-based; details: rat, in vivo
[9] = target: T3, Endothelin receptor type B (Sus scrofa, UniProt P35463); assay: Ability to displace endothelin ([125I]ET-3) from endothelin B receptor derived from cerebellar tissue of porcine.
T3 sequence (P35463 whole entry): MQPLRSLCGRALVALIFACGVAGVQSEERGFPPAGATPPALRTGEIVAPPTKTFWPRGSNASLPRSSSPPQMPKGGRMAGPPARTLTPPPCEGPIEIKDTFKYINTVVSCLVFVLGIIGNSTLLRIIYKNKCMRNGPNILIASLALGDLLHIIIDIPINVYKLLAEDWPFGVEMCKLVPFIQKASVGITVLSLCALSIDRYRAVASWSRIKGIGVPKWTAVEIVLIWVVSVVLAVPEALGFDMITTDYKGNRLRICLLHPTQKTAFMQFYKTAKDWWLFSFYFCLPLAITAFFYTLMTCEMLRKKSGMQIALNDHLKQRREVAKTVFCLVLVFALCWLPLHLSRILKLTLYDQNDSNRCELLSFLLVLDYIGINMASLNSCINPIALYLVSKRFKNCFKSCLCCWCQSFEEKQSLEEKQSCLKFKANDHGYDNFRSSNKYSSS

[10] = target: T1, Endothelin receptor type B; assay: Binding assay performed using human Endothelin B receptor (hETB) expressed in chinese hamster ovary cells(CHO); type: cell-based
[11] = target: T1, Endothelin receptor type B; assay: Ability to block the ET-1-induced hydrolysis of inositol phosphate in Endothelin B receptor of chinese hamster ovary(CHO) cells.; type: functional
[12] = target: T4, Endothelin-1 receptor (Rattus norvegicus, UniProt P26684); assay: Ability to displace endothelin ([125I]ET1) from endothelin A receptor derived from MMQ cells of rodent.; type: cell-based, Rodentia sp.
T4 sequence (P26684 whole entry): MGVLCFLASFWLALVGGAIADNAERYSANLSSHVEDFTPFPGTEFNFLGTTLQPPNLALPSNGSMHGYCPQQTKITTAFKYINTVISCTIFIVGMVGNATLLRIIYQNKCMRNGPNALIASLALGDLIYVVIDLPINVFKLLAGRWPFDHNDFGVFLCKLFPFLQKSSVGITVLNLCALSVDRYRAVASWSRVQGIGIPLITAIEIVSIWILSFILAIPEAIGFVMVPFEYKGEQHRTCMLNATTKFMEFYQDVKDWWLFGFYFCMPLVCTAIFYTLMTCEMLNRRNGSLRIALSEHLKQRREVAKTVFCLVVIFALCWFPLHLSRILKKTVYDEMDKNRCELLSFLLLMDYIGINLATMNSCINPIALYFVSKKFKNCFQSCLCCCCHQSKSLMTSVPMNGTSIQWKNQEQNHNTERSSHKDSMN

[13] = target: T2, Endothelin-1 receptor; assay: Binding assay performed using human Endothelin A receptor (hETA) expressed in chinese hamster ovary cells(CHO).; type: cell-based
[14] = as §1; type: ADME, organism-based; set-up: concentration or dose not given beside the values; details: rat, in vivo

Row | bioavailability [1] [%] | half-life [2] [h] | Cmax [6] [ng/mL] | AUC [7] [ng·h/mL] | half-life [8] [h] | pIC50 [9] | pIC50 [10] | pIC50 [11] | pIC50 [12] | pIC50 [13] | AUC [14] [ng·h/mL] | SMILES | pKi [3] | pKi [4] | Ratio [5] | pIC50 [3] | pIC50 [4]
1 | 54 | 5 | 2400 | 11200 | 8.1 | 9.54 | 9.55 | 8.89 | – | – | – | CCCCCS(=O)(=O)N(CCC)CCN1C[C@H](c2ccc3c(c2)OCO3)[C@@H](C(=O)O)[C@@H]1c1ccc(OC)c(F)c1 (stereo in doubt; 15b) | – | – | – | – | –
2 | 40 | 3.3 | 700 | 2800 | 6.4 | 9.47 | 9.32 | 8.95 | – | – | – | CCCCCCS(=O)(=O)N(CCC)CCN1C[C@H](c2ccc3c(c2)OCO3)[C@@H](C(=O)O)[C@@H]1c1ccc(OC)c(F)c1 (stereo in doubt; 15c) | – | – | – | – | –
3 | 31 | 6.9 | 1100 | – | 7.3 | 9.49 | 9.33 | 9.22 | – | – | 3700 | CCCCS(=O)(=O)N(CCC)CCN1C[C@H](c2ccc3c(c2)OCO3)[C@@H](C(=O)O)[C@@H]1c1ccc(OC)c(F)c1 (stereo in doubt; 15a) | – | – | – | – | –

The next lines start with the compound.

Row | SMILES | bioavailability [1] [%] | half-life [2] [h] | Cmax [6] [ng/mL] | AUC [7] [ng·h/mL] | half-life [8] [h] | pIC50 [9] | pIC50 [10] | pIC50 [11] | pIC50 [12] | pIC50 [13] | AUC [14] [ng·h/mL] | pKi [3] | pKi [4] | Ratio [5] | pIC50 [3] | pIC50 [4]
4 | CCCOc1ccc2c(c1)[C@@H](c1ccc(OC)cc1OCCO)[C@H](C(=O)O)[C@H]2c1ccc2c(c1)OCO2 | 60 | 2 | – | – | – | – | – | – | – | – | – | 6.96 | 8.96 | 100 | – | –
5 | CCCN(CCN1C[C@H](c2ccc3c(c2)OCO3)[C@@H](C(=O)O)[C@@H]1c1ccc(OC)c(F)c1)S(=O)(=O)CCCCl (stereo in doubt; 15d) | 25 | 14 | 400 | 2200 | 9.6 | 9.70 | 9.85 | 9.08 | 10.03 | 10.15 | – | – | – | – | – | –
6 | CCCN(CCN1C[C@H](c2ccc3c(c2)OCO3)[C@@H](C(=O)O)[C@@H]1c1ccc(OC)c(F)c1)S(=O)(=O)CCCC(F)(F)F (stereo in doubt; 15e) | 25 | 4.3 | 1200 | 4300 | 8.9 | 9.49 | 9.70 | 8.84 | – | – | – | – | – | – | – | –
7 | CCCOc1ccc2c(c1)[C@@H](c1ccc(OC)cc1OCC(=O)O)[C@H](C(=O)O)[C@H]2c1ccc2c(c1)OCO2 [SB-209670] | – | – | – | – | – | – | – | – | – | – | – | 7.74 | 9.70 | 90 | – | –
8 | CC(C)C[C@@H]1NC(=O)[C@@H](c2cccs2)NC(=O)[C@H](CC(=O)O)NC(=O)[C@H](CC(=O)N2CCN(c3ccccc3)CC2)NC(=O)[C@@H](CC(=O)O)NC(=O)[C@@H](Cc2c[nH]c3ccccc23)NC1=O (cyclo(D(Piperazinyl(4-Ph))D[dGly(2-thienyl)]L[dW][dD])) | – | 0.5 | – | – | – | – | – | – | – | – | – | – | – | 540 | 6.89 | 9.62
9 | CCCc1cc(C(=O)O)ccc1OC(C(=O)NS(=O)(=O)c1ccc(C(C)C)cc1)c1ccc2c(c1)OCO2 [L-754142] | 60 | 2 | – | – | – | – | – | – | – | – | – | – | – | 17 | 8.36 | 9.59

From ChEMBL document CHEMBL1130174, “Pyrrolidine-3-carboxylic acids as endothelin antagonists. 2. Sulfonamide-based ETA/ETB mixed antagonists” (J Med Chem, 1997)
